Screening results as filed in PubChem BioAssay.
Rows were chosen to be rich in hits. Some 3% of all compounds tested hit in one or more screens of this group.
Tn6 DDE FP – inhibitors of Tn6 peptide binding to fibrin DD(E), primary screen, biochemical, fluorescence polarization, human fibrin, Tn6 probe. actives 0.21% (n = 370,000). Fibrinogen beta chain (Homo sapiens), P02675. Fibrin DD(E) TRITC-Tn6 fluorescence polarization displacement. AID 720509, 2013. inhibition, % at 8.3 µM;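 active = inhibition above a per-campaign cutoff: mean of compounds within control limits plus 3 SD, cut at about 15% in these data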;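 note: 0% = median of all compound wells on the plate and 100% = blocking peptide control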
Target sequence (P02675 whole entry, looked up): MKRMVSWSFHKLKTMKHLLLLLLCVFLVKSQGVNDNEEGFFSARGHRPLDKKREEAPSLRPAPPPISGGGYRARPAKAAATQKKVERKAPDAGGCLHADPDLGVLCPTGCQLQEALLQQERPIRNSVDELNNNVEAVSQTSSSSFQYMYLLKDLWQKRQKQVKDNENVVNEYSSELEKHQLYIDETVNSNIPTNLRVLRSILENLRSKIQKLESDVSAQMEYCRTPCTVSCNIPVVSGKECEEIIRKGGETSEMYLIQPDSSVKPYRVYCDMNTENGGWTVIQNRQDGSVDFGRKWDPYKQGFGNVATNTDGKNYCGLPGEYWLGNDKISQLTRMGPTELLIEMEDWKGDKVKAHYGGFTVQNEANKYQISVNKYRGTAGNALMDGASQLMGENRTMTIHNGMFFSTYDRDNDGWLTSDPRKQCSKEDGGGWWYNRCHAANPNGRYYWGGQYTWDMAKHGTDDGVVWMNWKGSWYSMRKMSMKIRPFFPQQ
PLCb3 inh – human PLC-beta3 inhibitors, primary screen, biochemical, fluorescence. 1-phosphatidylinositol 4,5-bisphosphate phosphodiesterase beta-3 (Homo sapiens), Q01970. Purified PLC-beta3, fluorogenic substrate. inhibition, % at 12.2 µM. actives 0.18% (n = 370,000); in the data active = inhibition above about 11%;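 note: 0% = median of compound wells on plate and 100% = full blocker control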
DDE Tn7 FP inh – inhibitors of Tn7 peptide binding to fibrin DD(E), primary screen, biochemical, fluorescence polarization, human fibrin, Tn7 probe; Fibrinogen beta chain (Homo sapiens), P02675; FP displacement of FITC-Tn7 peptide from fibrin DD(E); 0% = median of compound wells per plate; inhibition, % at 8.3 µM; actives 0.13% (n = 370,000);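 active = inhibition above the mean of compounds falling within the control limits plus 3 SD of them, cut at about 14% in these data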;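 note: 0% = plate median of compound wells and 100% = 10 µM Aha-Tn7 peptide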
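Assay system: human fibrin DD(E). Input: DD(E) 2 µM final. Medium: Tris buffer with calcium and detergent, pH 7.8. Compound dosing: single point at 8.3 µM. Timing: 10 min plus 3 h, room temperature. Technique: fluorescence polarization of the labelled Tn7 tracer. Read-out: percent inhibition. Replicates: singlicate testing.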
NRP1-CendR mod – modulators of CendR peptide binding to NRP-1, primary screen, biochemical, fluorescence polarization, uHTS. Neuropilin-1 (Homo sapiens), O14786. FAM-RPARPAR peptide binding to NRP-1. inhibition, % at 25 µM. actives 0.85% (n = 360,000). AID 602438, 2012;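 active = inhibition or corrected inhibition above about 18%, plus a signal ratio from 0.5 to 1.5, limit read from the data, passing the limit was not always enough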
PLC-gamma1 inh – PLC-gamma1 enzyme inhibitors, primary screen, biochemical, fluorescence, purified enzyme | fluorogenic substrate | inhibition, % at 12.2 µM | actives 0.84% (n = 370,000) | AID 720700, 2013; in the data active = inhibition above about 9.5%
KLK7 zymogen act – proKLK7 zymogen activators, primary screen, biochemical, fluorescence intensity | activation, % at 7 µM | purified proKLK7, EDANS-DABCYL substrate fluorescence; 100% is mature enzyme control, 0% vehicle | Kallikrein-7 (Homo sapiens), P49862 | actives 0.9% (n = 370,000) | AID 652039, 2013;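 active = activation above the mean of all tested compounds plus 3 SD, computed per campaign excluding outliers beyond control limits, cut at about 13% in these data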
Target sequence (P49862 whole entry, looked up): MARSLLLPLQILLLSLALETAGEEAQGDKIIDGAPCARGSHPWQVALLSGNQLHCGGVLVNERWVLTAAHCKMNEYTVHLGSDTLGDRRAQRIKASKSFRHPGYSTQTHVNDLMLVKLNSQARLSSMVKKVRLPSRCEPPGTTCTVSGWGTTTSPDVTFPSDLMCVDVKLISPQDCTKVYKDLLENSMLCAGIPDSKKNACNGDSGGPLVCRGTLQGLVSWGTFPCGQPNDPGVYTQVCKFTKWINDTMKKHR
proKLK7 act conf – proKLK7 zymogen activators, confirmation, biochemical, fluorescence intensity, triplicate; shares compounds with KLK7 zymogen act; actives 68% (n = 3,200); purified proKLK7, EDANS-DABCYL substrate fluorescence; scaled: vehicle 0, mature enzyme 100; activation, % at 7 µM;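 active = activation, as change over the incubation, above the mean of all tested compounds plus 3 SD, cut at about 13% in these data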
EDANS interfere – EDANS-DABCYL substrate optical interference, artefact control for kallikrein-7 zymogen activator project, biochemical, fluorescence intensity, high throughput; actives 80% (n = 3,200); shares compounds with KLK7 zymogen act; no enzyme, 4 h; solvent 0%, active enzyme control 100%; AID 686952, 2013; activation, % at 7 µM;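 active = activation above the all-compound mean plus 3 SD, ignoring values outside control-based bounds, cut at about 4.8% in these data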;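 note: value is the 4 h activation minus the activation read at time zero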
K7 EDANS ctr – EDANS fluorescence interference in dose response, no enzyme. shares compounds with KLK7 zymogen act. EDANS-DABCYL peptide fluorescence interference. EC50, µM. actives 20% (n = 250). AID 720493;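 active = compounds that raise the fluorescence signal in this interference counterscreen, with EC50 at or below 10 µM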;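 note: intact quenched peptide substrate alone read at 355 nm excitation and 520 nm emission; signal is fluorescence gain from T0 to T4 after four hours at room temperature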
* = called active by the depositor; i = inactive; nt = no result given.

SMILES	Tn6 DDE FP	PLCb3 inh	DDE Tn7 FP inh	NRP1-CendR mod	PLC-gamma1 inh	KLK7 zymogen act	proKLK7 act conf	EDANS interfere	others
O=C(CSc1nccc(=O)[nH]1)NC1CCCCCC1	5.0	-0.7	4.2	-7.9	-2.1	60.9*	-0.2	0.4
CC[C@]12c3[nH]c4ccc(Cl)cc4c3CCN1C(=O)[C@@H](CC(=O)NCc1ccco1)C[C@@H]2C(=O)N1CCN(C(=O)c2ccco2)CC1	2.6	-3.7	-1.7	-4.5	-1.1	0.0	nt	nt
OCc1ccc(-c2cncc3nccn23)cc1	-2.3	-328.1	-2.8	15.9	-246.1	22.6*	26.8*	26.9*
Cc1cc(C)c2cc(C#N)c(NCCCNC(=O)CCC(=O)O)nc2c1	0.5	-144.3	-3.6	-6.7	-117.9	15.3*	20.3*	22.2*
Nc1c(C(=O)NCc2ccccc2)c2nc3ccccc3nc2n1CCCN1CCOCC1	2.1	i	1.5	-7.4	i	-65.3	nt	nt
CC(NC(=O)Cc1cccs1)c1ccc2c(c1)OCO2 (stereo unspecified)	6.0	1.4	4.0	-4.2	-3.0	-0.6	nt	nt
O=c1c2ccccc2c(=O)n2n1Cc1ccccc1C2	-1.6	-5.2	4.3	1.6	0.4	0.0	nt	nt
CCCN1CCC(=O)N(CCSc2ccccc2)CC1	-0.9	2.2	-1.7	5.3	1.6	0.8	nt	nt
Cc1cc(O)c2c(c1)C(=O)c1cccc(O)c1C2=O	9.0	-5.2	8.7	nt	-4.5	0.5	nt	nt
S=C(NCc1ccc(Cl)cc1)OC1CCC12CCC(c1ccccc1)CC2 (stereo unspecified)	4.0	0.6	7.9	nt	0.0	0.2	nt	nt
Cc1nn(-c2ccccc2)c2sc(C(=O)OC3CCOC3=O)cc12 (stereo unspecified)	8.3	-186.4	1.6	-5.0	-137.9	20.4*	10.9	13.4*
O=c1c(-c2ccc3c(c2)OCCO3)coc2c(CN3CCOCC3)c(O)ccc12	0.3	-273.9	2.7	-9.6	-195.0	13.4*	20.5*	19.2*
Cc1cc(N2CCN(C(=O)Oc3ccc(-c4ccccc4)cc3)CC2)c2ccccc2n1	-8.8	-3.2	2.2	nt	-1.8	-0.6	nt	nt
Nc1ccccc1-c1nc2ccccc2c(=O)o1	-2.4	-254.3	-0.5	-5.1	-225.3	15.1*	5.8	4.0
COC(CNC(=O)c1coc2nc3ccccc3nc12)OC	2.1	-408.0	2.4	-9.2	-298.1	46.6*	282.0*	269.1*
CN(CCc1ccccn1)C(=O)c1cc2ccccn2n1	2.4	-4.7	3.6	nt	-1.7	0.1	nt	nt
COc1cc2[nH]c3c(=O)n(CCN(C(C)C)C(C)C)cnc3c2cc1OC	-1.6	-119.1	1.8	-13.4	-89.7	6.2	nt	nt
O=C(CN1CCCc2ccccc21)NCc1ccccc1F	2.2	-9.7	2.2	nt	-7.6	0.1	nt	nt
COc1ccccc1CCC(=O)Oc1ccc(C#N)cc1OC	-3.0	-8.7	-5.4	-3.3	-3.3	-0.2	nt	nt
OC1(Cc2ccccc2)CCN(c2ncnc3sccc23)CC1	-5.2	4.6	-10.2	nt	4.1	nt	nt	nt
CCOC(=O)c1nn(-c2ccccc2)c(=O)c2c(N)scc12	6.5	-62.6	2.2	12.4	-52.2	1.8	nt	nt
O=C1c2cnc3ncnn3c2CC2c3ccccc3CCN12 (stereo unspecified)	4.2	-53.8	1.5	11.5	-47.8	100.9*	195.5*	178.9*
Cc1cc(C)cc(NC(=O)OC2CC3CC2[C@H]2CCCCN2[C@H]3C)c1 (stereo partly specified)	1.7	-4.5	3.6	nt	5.7	0.7	nt	nt
CCN1CC(CN(C)Cc2cn(-c3ccc(C)cc3)nc2-c2ccc(F)cc2)CC1=O (stereo unspecified)	7.5	-3.9	9.2	-0.5	2.3	0.8	nt	nt
O=S(=O)(Nc1cccc(-c2cn3cccnc3n2)c1)c1ccc(F)cc1	2.0	-388.5	-2.0	8.3	-311.2	58.5*	14.4*	13.7*
SMILES	Tn6 DDE FP	PLCb3 inh	DDE Tn7 FP inh	NRP1-CendR mod	PLC-gamma1 inh	KLK7 zymogen act	proKLK7 act conf	EDANS interfere	others
COc1ccccc1N1CCN(C(c2cccs2)C(C)NC(=O)c2ccncc2)CC1 (stereo unspecified)	2.6	0.7	3.1	5.4	3.9	295.8*	-0.4	0.9
COC(=O)C1=C(C)N(Cc2ccccc2)C(=S)N[C@H]1c1ccc(Br)cc1	3.4	-2.6	-2.2	-11.0	1.4	0.8	nt	nt
COc1ccc(-c2cc(C(F)(F)F)n3nc(C(=O)NCCCn4ccnc4)cc3n2)cc1	-2.4	i	-3.3	-1.2	i	57.4*	-215.6	-197.7
CN1CCSc2ccc(C(=O)NCc3ccccc3)cc21	-0.7	i	12.3	-0.1	i	42.9*	5.8	24.1*
O=C1c2ccccc2NC(c2cccnc2)N1c1ccccc1F (stereo unspecified)	-3.5	-492.9	6.0	-13.0	-493.0	22.8*	40.1*	31.7*
CC1(C)Oc2cc3oc(=O)ccc3cc2C[C@@H]1O	-4.2	-111.9	-1.0	-6.8	-87.0	3.2	nt	nt
CC1=CC(=O)C(C(C)C)=C/C1=N\OS(=O)(=O)c1ccccc1	-11.0	0.6	9.0	nt	1.0	nt	nt	nt
c1ccc(CCCCN2C(Nc3ccccc3)=NC[C@@H]2Cc2ccccc2)cc1	-1.3	1.1	4.0	-7.6	8.0	0.6	nt	nt
CN(C)c1nc(N)c2nccnc2n1	-10.2	i	-1.3	1.3	-361.8	21.4*	0.9	0.3
Cc1ccc(C2C3=C(CC(C)(C)CC3=O)N(CCN3CCOCC3)C3=C2C(=O)CC(C)(C)C3)cc1	1.0	-400.8	1.1	2.5	-347.0	16.9*	7.8	10.2*
COc1cc(C2Nc3ccccc3C(=O)N2NS(C)(=O)=O)ccc1O (stereo unspecified)	-4.8	-420.2	2.4	12.1	-328.0	27.1*	4.8	6.8*
CN(C)Cc1c(O)ccc2c(=O)c(-c3ccc(Cl)cc3)coc12	-0.7	i	-4.5	-8.0	i	33.0*	39.0*	37.1*
